Source: ChEMBL document CHEMBL3045357, “DNA adducts as biomarkers for oxidative and genotoxic stress from pesticides in crop plants” (J Agric Food Chem, 2008)

How the values were obtained:
Format in all cases: organism-based
Conditions in all cases: in vivo, other, 336 h
Glycine max [1] = experiment: Genotoxicity in Glycine max (soybean) exposed to compound through spray 4 times over 2 weeks assessed as relative adduct level A6 measured per 10^9 nucleotides using HX-dG internal standard using [32P]labeling based autoradiography relative to untreated control
Method in brief: (§1)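 Plants (2–6 weeks grown), groups of 2–4, sprayed 4 times over 2 weeks with formulations diluted per label (chlorothalonil 1:256, carbaryl 1:64 in water); controls water-sprayed. DNA from 1 g leaf via DNeasy Maxi kit. 10 µg DNA digested with micrococcal nuclease/spleen phosphodiesterase (4 h, 37 °C), NP1-enriched (45 min, 37 °C), labelled with [γ-32P]ATP/T4 kinase (45 min, 37 °C).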

Vitis vinifera [2] = experiment: Genotoxicity in Vitis vinifera exposed to compound through spray 4 times over 2 weeks assessed as relative adduct level A1 measured per 10^9 nucleotides using HX-dG internal standard using [32P]labeling based autoradiography relative to untreated control; method in brief: as §1
Phaseolus vulgaris [3] = experiment: GenoToxicity in Phaseolus vulgaris (bush beans) exposed to compound through spray 4 times over 2 weeks assessed as relative adduct level A5 measured per 10^9 nucleotides using [32P]labeling based autoradiography relative to untreated control; method in brief: as §1
Cucurbita pepo [4] = experiment: Genotoxicity in Cucurbita pepo (pumpkin) exposed to compound through spray 4 times over 2 weeks assessed as relative adduct level A3 measured per 10^9 nucleotides using HX-dG internal standard using [32P]labeling based autoradiography relative to untreated control; method in brief: as §1
Cucumis sativus [5] = experiment: Genotoxicity in Cucumis sativus (cucumber) exposed to compound through spray 4 times over 2 weeks assessed as relative adduct level A1 measured per 10^9 nucleotides using [32P]labeling based autoradiography relative to untreated control; method in brief: as §1
Cucumis sativus [6] = experiment: Genotoxicity in Cucumis sativus (cucumber) exposed to compound through spray 4 times over 2 weeks assessed as relative adduct level A3 measured per 10^9 nucleotides using HX-dG internal standard using [32P]labeling based autoradiography relative to untreated control; method in brief: as §1
Cucurbita pepo [7] = experiment: Genotoxicity in Cucurbita pepo (pumpkin) exposed to compound through spray 4 times over 2 weeks assessed as relative adduct level A6 measured per 10^9 nucleotides using HX-dG internal standard using [32P]labeling based autoradiography relative to untreated control; method in brief: as §1
Glycine max [8] = experiment: Genotoxicity in Glycine max (soybean) exposed to compound through spray 4 times over 2 weeks assessed as relative adduct level A5 measured per 10^9 nucleotides using HX-dG internal standard using [32P]labeling based autoradiography relative to untreated control; method in brief: as §1
Cucurbita pepo [9] = experiment: Genotoxicity in Cucurbita pepo (pumpkin) exposed to compound through spray 4 times over 2 weeks assessed as relative adduct level A1 measured per 10^9 nucleotides using HX-dG internal standard using [32P]labeling based autoradiography relative to untreated control; method in brief: as §1
Phaseolus vulgaris [10] = experiment: Genotoxicity in Phaseolus vulgaris (bush beans) exposed to compound through spray 4 times over 2 weeks assessed as relative adduct level A1 measured per 10^9 nucleotides using [32P]labeling based autoradiography relative to untreated control; method in brief: as §1
Vitis vinifera [11] = experiment: Genotoxicity in Vitis vinifera exposed to compound through spray 4 times over 2 weeks assessed as relative adduct level A2 measured per 10^9 nucleotides using HX-dG internal standard using [32P]labeling based autoradiography relative to untreated control; method in brief: as §1
Glycine max [12] = experiment: Genotoxicity in Glycine max (soybean) exposed to compound through spray 4 times over 2 weeks assessed as relative adduct level A2 measured per 10^9 nucleotides using HX-dG internal standard using [32P]labeling based autoradiography relative to untreated control; method in brief: as §1
Glycine max [13] = experiment: Genotoxicity in Glycine max (soybean) exposed to compound through spray 4 times over 2 weeks assessed as relative adduct level A4 measured per 10^9 nucleotides using [32P]labeling based autoradiography relative to untreated control; method in brief: as §1
Glycine max [14] = experiment: Genotoxicity in Glycine max (soybean) exposed to compound through spray 4 times over 2 weeks assessed as relative adduct level A5 measured per 10^9 nucleotides using [32P]labeling based autoradiography relative to untreated control; method in brief: as §1
Glycine max [15] = experiment: Genotoxicity in Glycine max (soybean) exposed to compound through spray 4 times over 2 weeks assessed as relative adduct level A4 measured per 10^9 nucleotides using HX-dG internal standard using [32P]labeling based autoradiography relative to untreated control; method in brief: as §1
Glycine max [16] = experiment: Genotoxicity in Glycine max (soybean) exposed to compound through spray 4 times over 2 weeks assessed as relative adduct level A3 measured per 10^9 nucleotides using [32P]labeling based autoradiography relative to untreated control; method in brief: as §1
Vitis vinifera [17] = experiment: Genotoxicity in Vitis vinifera exposed to compound through spray 4 times over 2 weeks assessed as relative adduct level A3 measured per 10^9 nucleotides using [32P]labeling based autoradiography relative to untreated control
Method in brief: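 Plants grown 2-6 weeks, groups of 2-4 sprayed four times over 2 weeks with label-rate formulations; water-sprayed controls. Leaf DNA kit-extracted. 10 µg DNA digested with micrococcal nuclease/spleen phosphodiesterase 4 h at 37 °C. NP1-enriched, then labeled with [γ-32P]ATP/T4 kinase 45 min at 37 °C. 2D PEI-cellulose TLC, imager readout. Samples spiked with 50 fmol HX-dG standard.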

Phaseolus vulgaris [18] = experiment: Genotoxicity in Phaseolus vulgaris (bush beans) exposed to compound through spray 4 times over 2 weeks assessed as relative adduct level A4 measured per 10^9 nucleotides using [32P]labeling based autoradiography relative to untreated control; method in brief: as §1
Cucumis sativus [19] = experiment: Genotoxicity in Cucumis sativus (cucumber) exposed to compound through spray 4 times over 2 weeks assessed as relative adduct level A2 measured per 10^9 nucleotides using HX-dG internal standard using [32P]labeling based autoradiography relative to untreated control; method in brief: as §1
Phaseolus vulgaris [20] = experiment: Genotoxicity in Phaseolus vulgaris (bush beans) exposed to compound through spray 4 times over 2 weeks assessed as relative adduct level A6 measured per 10^9 nucleotides using HX-dG internal standard using [32P]labeling based autoradiography relative to untreated control; method in brief: as §1
Cucurbita pepo [21] = experiment: Genotoxicity in Cucurbita pepo (pumpkin) exposed to compound through spray 4 times over 2 weeks assessed as relative adduct level A4 measured per 10^9 nucleotides using [32P]labeling based autoradiography relative to untreated control; method in brief: as §1
Vitis vinifera [22] = experiment: Genotoxicity in Vitis vinifera exposed to compound through spray 4 times over 2 weeks assessed as relative adduct level A1 measured per 10^9 nucleotides using [32P]labeling based autoradiography relative to untreated control; method in brief: as §1
Glycine max [23] = experiment: Genotoxicity in Glycine max (soybean) exposed to compound through spray 4 times over 2 weeks assessed as relative adduct level A3 measured per 10^9 nucleotides using HX-dG internal standard using [32P]labeling based autoradiography relative to untreated control; method in brief: as §1
Cucurbita pepo [24] = experiment: Genotoxicity in Cucurbita pepo (pumpkin) exposed to compound through spray 4 times over 2 weeks assessed as relative adduct level A3 measured per 10^9 nucleotides using [32P]labeling based autoradiography relative to untreated control; method in brief: as §1
Vitis vinifera [25] = experiment: Genotoxicity in Vitis vinifera exposed to compound through spray 4 times over 2 weeks assessed as relative adduct level A2 measured per 10^9 nucleotides using [32P]labeling based autoradiography relative to untreated control; method in brief: as §1
Phaseolus vulgaris [26] = experiment: Genotoxicity in Phaseolus vulgaris (bush beans) exposed to compound through spray 4 times over 2 weeks assessed as relative adduct level A4 measured per 10^9 nucleotides using HX-dG internal standard using [32P]labeling based autoradiography relative to untreated control; method in brief: as §1
Cucurbita pepo [27] = experiment: Genotoxicity in Cucurbita pepo (pumpkin) exposed to compound through spray 4 times over 2 weeks assessed as relative adduct level A5 measured per 10^9 nucleotides using [32P]labeling based autoradiography relative to untreated control; method in brief: as §1
Glycine max [28] = experiment: Genotoxicity in Glycine max (soybean) exposed to compound through spray 4 times over 2 weeks assessed as relative adduct level A6 measured per 10^9 nucleotides using [32P]labeling based autoradiography relative to untreated control; method in brief: as §1

N#Cc1c(Cl)c(Cl)c(Cl)c(C#N)c1Cl [CHLOROTHALONIL]
Activity (Glycine max [1]): 16472 cpm | Activity (Vitis vinifera [2]): 2201 cpm | Activity (Phaseolus vulgaris [3]): 127 | Activity (Cucurbita pepo [4]): 3033 cpm | Activity (Cucumis sativus [5]): 116 | Activity (Cucumis sativus [6]): 10667 cpm | Activity (Cucurbita pepo [7]): 71701 cpm | Activity (Glycine max [8]): 4613 cpm | Activity (Cucurbita pepo [9]): 3731 cpm | Activity (Phaseolus vulgaris [10]): 169 | Activity (Vitis vinifera [11]): 4015 cpm | Activity (Glycine max [12]): 8753 cpm | Activity (Glycine max [13]): 134 | Activity (Glycine max [14]): 91 | Activity (Glycine max [15]): 6823 cpm | Activity (Glycine max [16]): 136 | Activity (Vitis vinifera [17]): 155 | Activity (Phaseolus vulgaris [18]): 81 | Activity (Cucumis sativus [19]): 12506 cpm | Activity (Phaseolus vulgaris [20]): 6051 cpm | Activity (Cucurbita pepo [21]): 13 | Activity (Vitis vinifera [22]): 36 | Activity (Glycine max [23]): 6932 cpm | Activity (Cucurbita pepo [24]): 60 | Activity (Vitis vinifera [25]): 66 | Activity (Phaseolus vulgaris [26]): 2814 cpm | Activity (Cucurbita pepo [27]): 63 | Activity (Glycine max [28]): 324
